# Assay results as given in ChEMBL document CHEMBL4196090, “Design, synthesis and biological evaluation of piperazinyl-β-carbolinederivatives as anti-leishmanial agents” (Eur J Med Chem, 2018).
# pEC50: −log10 of the molar value.
# Columns and labels:
# [1] = Selectivity index, ratio of CC50 for human HeLa cells to EC50 for Leishmania infantum JPCM5 MCAN/ES/98/LLM-87 promastigotes; assay type: toxicity; details: read-out: Ratio CC50/EC50
# How it was run: (§1)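 Selectivity index computed as CC50 (HeLa, Alamar blue) divided by EC50 for the respective parasite stage.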
# [2] = tested on: Leishmania infantum; assay: Selectivity ratio of EC50 for antileishmanial activity against Leishmania infantum JPCM5 MCAN/ES/98/LLM-87 promastigotes to EC50 for antileishmanial activity against Leishmania infantum JPCM5 MCAN/ES/98/LLM-87 amastigotes; assay type: functional
# [3] = Selectivity index, ratio of CC50 for human HeLa cells to EC50 for Leishmania donovani LdBOB axenic amastigotes; assay type: toxicity; details: read-out: Ratio CC50/EC50; how it was run: as §1
# [4] = Cytotoxicity against human HeLa cells after 65 hrs by alamar blue assay; assay type: cell-based
# How it was run: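 HeLa cells first screened at 500 µM. Active compounds then tested for CC50: cells seeded at 2 × 10^4/well, exposed to compound 65 h, then Alamar Blue added for a further 5 h.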
# [5] = tested on: Leishmania donovani; assay: Antileishmanial activity against Leishmania donovani LdBOB amastigotes infected in human THP1 cells after 72 hrs by Giemsa staining based microscopic method; assay type: functional, organism-based; details: THP-1, 72 h
# How it was run: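 THP-1 cells, kept in MEM plus 10% FBS, plated at 20,000/well with 10 nM PMA, 37 °C, 5% CO2, 75 h. Washed in PBS with 1 mM CaCl2, 0.5 mM MgCl2, 0.1% BSA. Infected with axenic LdBOB amastigotes at MOI 5 for 18 h, washed, serial compound dilutions for 72 h. Methanol fixation, Giemsa stain, ~200 macrophages/well counted. % infection vs untreated control (100%) gives EC50.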
# [6] = Selectivity index, ratio of CC50 for human HeLa cells to EC50 for Leishmania donovani promastigotes; assay type: toxicity; details: read-out: Ratio CC50/EC50; how it was run: as §1
# [7] = tested on: Leishmania donovani; assay: Antileishmanial activity against Leishmania donovani promastigotes after 72 hrs by alamar blue assay; assay type: functional, organism-based
# How it was run: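 L. donovani promastigotes grown at 26 °C in M199 plus 10% heat-inactivated FCS. Exposed to serial compound dilutions for 72 h, then Alamar blue read-out to give EC50.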
# [8] = Selectivity index, ratio of CC50 for human HeLa cells to EC50 for Leishmania infantum JPCM5 MCAN/ES/98/LLM-87 axenic amastigotes; assay type: toxicity; details: read-out: Ratio CC50/EC50; how it was run: as §1
# [9] = tested on: Leishmania infantum; assay: Antileishmanial activity against Leishmania infantum JPCM5 MCAN/ES/98/LLM-87 promastigotes after 72 hrs by alamar blue assay; assay type: functional, organism-based; details: MCAN/ES/98/LLM-87, 72 h
# How it was run: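 L. infantum JPCM5 promastigotes grown at 26 °C in HOMEM. Exposed to serial compound dilutions for 72 h, then Alamar blue read-out to give EC50.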
# [10] = tested on: Leishmania donovani; assay: Antileishmanial activity against Leishmania donovani LdBOB axenic amastigotes after 72 hrs by alamar blue assay; assay type: functional, organism-based
# How it was run: (§2)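 Axenic amastigotes (L. donovani LdBOB; L. infantum clone JPCM5, grown at 26 °C in HOMEM) incubated 72 h with compounds. Viability read by Alamar blue; EC50 determined.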
# [11] = Selectivity index, ratio of CC50 for human HeLa cells to EC50 for Leishmania donovani LdBOB amastigotes infected in human THP1 cells; assay type: toxicity, cell-based; details: read-out: Ratio CC50/EC50; how it was run: as §1
# [12] = tested on: Leishmania infantum; assay: Antileishmanial activity against Leishmania infantum JPCM5 MCAN/ES/98/LLM-87 axenic amastigotes after 72 hrs by alamar blue assay; assay type: functional, organism-based; details: MCAN/ES/98/LLM-87, 72 h; how it was run: as §2
# [13] = tested on: Leishmania infantum; assay: Potency index, ratio of pentamidine EC50 to compound EC50 for antileishmanial activity against Leishmania infantum JPCM5 MCAN/ES/98/LLM-87 promastigotes; assay type: functional
# [14] = tested on: Leishmania infantum; assay: Potency index, ratio of miltefosine EC50 to compound EC50 for antileishmanial activity against Leishmania infantum JPCM5 MCAN/ES/98/LLM-87 promastigotes; assay type: functional
Structure (SMILES),selectivity ratio [1],Ratio EC50 [2],selectivity ratio [3],CC50 at 65 h [4],pEC50 [5],selectivity ratio [6],pEC50 [7],selectivity ratio [8],pEC50 [9],pEC50 [10],selectivity ratio [11],pEC50 [12],Ratio EC50 [13],Ratio EC50 [14]
COc1ccc(N2CCN(C(=O)c3cc4c([nH]c5ccccc54)c(-c4ccccc4)n3)CC2)cc1,> 55.1,2 - 5,> 179,> 500 µM,5.04,> 79.1,5.20,> 96.2,5.04,5.55,> 54.4,5.28,–,–
Cc1ccccc1N1CCN(C(=O)c2cc3c([nH]c4ccccc43)c(-c3ccccc3)n2)CC1,> 13.8,–,> 83.3,> 500 µM,5.02,> 39.7,4.90,–,4.44,5.22,> 52.1,–,–,–
O=C(c1cc2c([nH]c3ccccc32)c(-c2ccccc2)n1)N1CCN(c2ccc([N+](=O)[O-])cc2)CC1,> 25.5,–,> 42.4,> 500 µM,4.67,> 39.1,4.89,> 20.2,4.70,4.93,> 23.3,4.61,–,–
O=C(c1cc2c([nH]c3ccccc32)c(-c2ccccc2)n1)N1CCN(c2cccc(Cl)c2Cl)CC1,> 46.7,2 - 5,> 87.7,> 500 µM,5.19,> 71.9,5.16,> 172,4.97,5.24,> 78.1,5.54,–,–
O=C(c1cc2c([nH]c3ccccc32)c(-c2ccccc2)n1)N1CCN(Cc2ccccc2)CC1,1.2,–,2.3,28.9 µM,5.06,1.8,4.79,–,4.61,4.90,3.3,–,–,–
O=C(c1cc2c([nH]c3ccccc32)c(-c2ccccc2)n1)N1CCN(c2ccccc2F)CC1,> 33.6,–,> 179,> 500 µM,5.40,> 144,5.46,> 53.2,4.83,5.55,> 125,5.03,–,–
Cc1ccc(N2CCN(C(=O)c3cc4c([nH]c5ccccc54)c(-c4ccccc4)n3)CC2)cc1,> 51.9,2 - 5,> 152,> 500 µM,5.24,> 102,5.31,> 80.6,5.02,5.48,> 87.7,5.21,–,–
O=C(c1cc2c([nH]c3ccccc32)c(-c2ccccc2)n1)N1CCN(c2ccncc2)CC1,1.2,–,–,78.7 µM,–,1.2,4.16,–,4.18,–,–,–,–,–
O=C(c1cc2c([nH]c3ccccc32)c(-c2ccccc2)n1)N1CCN(c2ccccn2)CC1,> 14.7,–,> 98,> 500 µM,4.92,> 66.7,5.12,–,4.47,5.29,> 42,–,–,–
O=C(c1cc2c([nH]c3ccccc32)c(-c2ccccc2)n1)N1CCN(c2ccc(Cl)cc2)CC1,> 15.2,–,–,> 500 µM,–,> 12.9,4.41,–,4.48,–,–,–,–,–
COc1ccccc1N1CCN(C(=O)c2cc3c([nH]c4ccccc43)c(-c3ccccc3)n2)CC1,61.1,2 - 5,89,205 µM,5.10,58.7,5.46,41.8,5.47,5.64,25.6,5.31,4,4
O=C(c1cc2c([nH]c3ccccc32)c(-c2ccccc2)n1)N1CCN(c2ccccc2)CC1,3,–,3,38.1 µM,5.14,2.3,4.79,8.5,4.90,4.90,5.2,5.35,–,–
O=C(c1cc2c([nH]c3ccccc32)c(-c2ccccc2)n1)N1CCN(c2ccc(F)cc2)CC1,> 35.5,–,> 39.7,> 500 µM,4.65,> 28.6,4.76,> 44.2,4.85,4.90,> 22.4,4.95,–,–
O=C(c1cc2c([nH]c3ccccc32)c(-c2ccccc2)n1)N1CCN(c2ccccc2Cl)CC1,> 31.8,–,> 86.2,> 500 µM,5.07,> 71.6,5.16,> 41,4.80,5.24,> 58.8,4.91,–,–
O=C(c1cc2c([nH]c3ccccc32)c(-c2ccccc2)n1)N1CCN(c2cccc(Cl)c2)CC1,1.2,–,1.8,18.4 µM,5.17,1.4,4.88,5.6,4.80,4.99,2.7,5.48,–,–
CCCCCCCCCCCCCCCCOP(=O)([O-])OCC[N+](C)(C)C [MILTEFOSINE],–,–,–,–,5.19,–,5.51,–,4.90,5.55,–,5.32,–,–
N=C(N)c1ccc(OCCCCCOc2ccc(C(=N)N)cc2)cc1 [PENTAMIDINE],–,–,–,–,4.63,–,5.19,–,5.08,5.80,–,5.57,–,–
